Measurements from ChEMBL document CHEMBL1157285, “Antimalarial compounds from Grewia bilamellata” (J Nat Prod, 2006).
One block for each compound: values may come before it.

How the values were obtained:
[1] = Cytotoxicity against human KB cells by SRB assay; assay type: cell-based; conditions: read-out: ED50 (the source's name)
Procedure, shortened: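 Human oral epidermoid carcinoma KB cells stained with sulforhodamine B; ED50 from nonlinear regression of percent survival against compound concentration. ED50 of 50 µM or above taken as noncytotoxic; extract values in µg/mL.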

[2] = test system: Plasmodium falciparum; assay: Antimalarial activity against Plasmodium falciparum D6 by [3H]hypoxanthine uptake; assay type: functional, organism-based
Procedure, shortened: (§1)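 Cultured P. falciparum clones tested, parasite-specific [3H]hypoxanthine incorporation measured; zero-drug wells set as 100% incorporation. IC50 (50% inhibition of incorporation) fitted by nonlinear regression; pure compounds with IC50 < 10 µg/mL counted as active. Extract values expressed in µg/mL.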

[3] = Selectivity index, ratio of ED50 for human KB cells to IC50 for Plasmodium falciparum D6; assay type: functional
Procedure, shortened: (§2)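 Selectivity index computed as ED50 in KB cells (SRB survival assay) divided by IC50 against the P. falciparum clone from [3H]hypoxanthine incorporation, both fitted by nonlinear regression.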

[4] = test system: Plasmodium falciparum; assay: Antimalarial activity against Plasmodium falciparum W2 by [3H]hypoxanthine uptake; assay type: functional, organism-based; procedure, shortened: as §1
[5] = Selectivity index, ratio of ED50 for human KB cells to IC50 for Plasmodium falciparum W2; assay type: functional; procedure, shortened: as §2

Compound: CC1(C)CC[C@]2(C(=O)O)CC[C@]3(C)C(=CC[C@@H]4[C@@]5(C)C[C@@H](O)[C@H](O)C(C)(C)[C@@H]5CC[C@]43C)[C@@H]2C1 [MASLINIC ACID]
CC50 [1]: 51.5 µM
IC50 [2]: 21.1 µM
Selectivity Index [3]: 2.4
IC50 [4]: 8.6 µM
Selectivity Index [5]: 5.9

Compound: CCN(CC)CCCC(C)Nc1ccnc2cc(Cl)ccc12 (stereo unspecified) [CHLOROQUINE]
CC50 [1]: 30.8 µM

Compound: CC(C)(O)[C@@H]1CC[C@]2(C)CC[C@]3(C)[C@H](CC[C@@H]4[C@@]5(C)CC[C@@H](O)C(C)(C)[C@@H]5CC[C@]43C)[C@@H]12
CC50 [1]: > 90 µM
IC50 [2]: 19.8 µM
Selectivity Index [3]: >4.5
IC50 [4]: 19.1 µM
Selectivity Index [5]: >4.7

Second part, led by results:

IC50 [2]: 42.2 µM
IC50 [4]: 23 µM
Compound: COC1=CC(=O)C=C(OC)C1(O)CC(C)=O
CC50 [1]: 169 µM
Selectivity Index [3]: 4
Selectivity Index [5]: 7.3

IC50 [2]: 21.2 µM
IC50 [4]: 18.4 µM
Compound: COc1cc([C@@H]2Oc3cc(/C=C/CO)cc(OC)c3O[C@H]2CO)cc(OC)c1O [NITIDANIN]
CC50 [1]: > 99 µM
Selectivity Index [3]: >4.6
Selectivity Index [5]: >5.4

IC50 [2]: 11.2 µM
IC50 [4]: 5.5 µM
Compound: COc1cc([C@@H]2Oc3cc4ccc(=O)oc4cc3O[C@H]2CO)cc(O)c1O [GREWIN]
CC50 [1]: > 108 µM
Selectivity Index [3]: >9.6
Selectivity Index [5]: >19.7
